Laboratory results published in PubChem BioAssay.
Activity calls are given as the source filed them.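 How the source made its calls, unless noted: active means a full or partial loss of lipid-probe fluorescence in the fish gall bladder, intestine or both, judged by eye; inactive means no fluorescence loss, or compound toxic to the fish.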

What was measured:
[1] = inhibitors of TNFa-induced NFkB p65 translocation, primary screen, imaging, HUVEC, MLSMR starter and 10KST1 sets (AID 438;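 active means inhibition above 20% together with a positive visual image hit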;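 further: compound added about 3h40 before a 20 min TNFalpha stimulation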;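 on inhibition: signal is the nuclear over cytoplasmic p65 intensity ratio per well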); conditions: HUVEC TNFa-induced p65 nuclear translocation; cell count: measured here: nuclei count (cytotoxicity indicator), at 2.08 µM unless noted; inhibition: at 2 µM, stronger effect = higher value unless noted
[2] = endothelial E-selectin expression blockers – imaging, HUVEC, immunofluorescence, MLSMR starter and 10KST1 sets, primary screen (AID 487;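 active means visually confirmed hit in the image check and inhibition above 20%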;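 on inhibition: signal is fraction of cell area covered by stained E-selectin grains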;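 on nuclei count: 100% = median nuclei count of all wells on the same plate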); conditions: HUVEC TNFalpha-induced E-selectin immunofluorescence imaging, at 2 µM; inhibition: stronger effect = higher value; nuclei count: measured here: cell number, toxicity
[3] = Primary imaging screen for DUSP6 inhibitors that restore phospho-Erk in transfected HeLa cells, chemical complementation (AID 609;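 active means compounds giving at least 50% inhibition in the cell-based MKP-3 phosphatase rescue imaging test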;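 on inhibition: phospho-Erk level distribution per well compared with pooled transfected vehicle control wells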); conditions: HeLa MKP-3 transfected, phospho-Erk imaging KS statistic, at 10 µM
[4] = target: Dual specificity protein phosphatase 6 (Homo sapiens) (UniProt Q16828); test: as above; conditions: HeLa MKP-3 transfected, phospho-Erk imaging KS statistic, at 10 µM, stronger effect = higher value
[5] = target: Voltage-gated potassium channel subunit beta-2 (Rattus norvegicus) (UniProt P62483); test: inhibitors of rat Kvbeta2 reductase activity – biochemical, NADPH fluorescence, primary screen (AID 622;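 active means fluorescence slope higher than the sample average by over 3 SD, cut at about -0.22 in these data, passing the limit was not always enough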;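 further: slope of raw intensity against log time taken from 70 to 1610 s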); conditions: recombinant KvBeta, 4-cyanobenzaldehyde reduction, at 10 µM, stronger effect = higher value
[6] = target: Voltage-gated potassium channel subunit beta-2 (Rattus norvegicus) (UniProt P62483); test: enhancers of rat Kvbeta2 NADPH turnover – biochemical, NADPH fluorescence, primary screen (AID 623;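 active means NADPH fluorescence slope more negative than the mean of all samples by about 3 SD, 99.7% confidence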;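 further: fluorescence intensity change per second fitted from 20 to 320 s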); conditions: Recombinant KvBeta, NADPH fluorescence decrease slope, 10 min; at 10 µM; stronger effect = lower value
[7] = target: Alpha-2C adrenergic receptor (Homo sapiens) (UniProt P18825); test: compounds altering alpha2C-coupled GIRK flux – cell-based, HEK293 alpha2C/GIRK1/2, thallium flux, primary screen (AID 624;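 active means fluorescence slope after compound addition differing from the mean of all screened samples at 99.7% confidence, in either direction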;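 further: slope of fluorescence ratio to pre-addition baseline per second over 15 to 24 s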); conditions: thallium flux BTC fluorescence, at 10 µM, actives lie on both sides
[8] = inhibitors of larval lipid processing in zebrafish, primary screen, whole organism, PED6 fluorescence, gall bladder and intestine (AID 686); conditions: Zebrafish larvae PED6 lipid processing, fluorescence scoring;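 further: larvae 5 to 7 days old with five fish per well; signal comes from phospholipase A2 cleavage of quenched PED6 carried via bile; overnight exposure to compound and PED6 before scoring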
In short: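 Doses: 20 µM single dose. Test system: live zebrafish larvae aged 5-7 days, whole organism. Quantity: five larvae per well. Measured by: By-eye fluorescence microscopy. Reagent: ingested quenched lipid PED6 at 100 nM. Read-out: visual per-well fluorescence inhibition score. Times: overnight exposure of larvae to compound plus PED6.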

[9] = loss of swimming-algae plug formation – whole organism, Chlamydomonas reinhardtii, WT vs cilia-less mutant, absorbance, 96-well, primary screen (AID 463189;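 active means inhibition at or above 50% relative to wild type and mutant plate controls; inactive means inhibition below 50%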;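 further: 0% = wild type cc124 cells in DMSO and 100% = ciliumless bld1 mutant cells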); conditions: Chlamydomonas reinhardtii gravitaxis, OD600 absorbance, 2 days; at 10 µM; stronger effect = higher value
[10] = measured here: cell density z-score
[11] = measured here: nuclear c-Myc green intensity z-score
[12] = measured here: nuclear pErk red intensity z-score, stronger effect = higher value

Sequence of Voltage-gated potassium channel subunit beta-2 (Rattus norvegicus) (P62483 whole entry, looked up): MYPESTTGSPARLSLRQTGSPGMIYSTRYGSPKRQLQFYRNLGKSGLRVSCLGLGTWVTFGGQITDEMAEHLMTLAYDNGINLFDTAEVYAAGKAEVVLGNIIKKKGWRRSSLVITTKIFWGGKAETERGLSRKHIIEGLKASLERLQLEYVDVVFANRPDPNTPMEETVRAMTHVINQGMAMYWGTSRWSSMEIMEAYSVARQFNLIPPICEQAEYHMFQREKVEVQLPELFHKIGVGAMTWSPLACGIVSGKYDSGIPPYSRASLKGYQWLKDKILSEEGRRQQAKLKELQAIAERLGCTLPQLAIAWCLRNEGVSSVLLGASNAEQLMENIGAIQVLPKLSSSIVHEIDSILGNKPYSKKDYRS
Sequence of Alpha-2C adrenergic receptor (Homo sapiens) (P18825 whole entry, looked up): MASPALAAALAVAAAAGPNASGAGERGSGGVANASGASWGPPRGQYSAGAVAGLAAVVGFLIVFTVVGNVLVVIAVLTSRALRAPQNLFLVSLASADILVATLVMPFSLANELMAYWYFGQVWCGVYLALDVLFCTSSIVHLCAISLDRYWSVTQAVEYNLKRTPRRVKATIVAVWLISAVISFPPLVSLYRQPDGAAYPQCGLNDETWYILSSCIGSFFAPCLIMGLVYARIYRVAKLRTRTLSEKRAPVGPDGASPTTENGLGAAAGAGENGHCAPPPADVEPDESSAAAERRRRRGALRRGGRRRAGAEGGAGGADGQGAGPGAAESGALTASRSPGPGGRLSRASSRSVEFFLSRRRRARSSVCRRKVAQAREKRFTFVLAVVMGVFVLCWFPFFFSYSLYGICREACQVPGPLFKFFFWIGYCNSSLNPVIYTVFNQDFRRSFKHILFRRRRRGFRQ
Sequence of Dual specificity protein phosphatase 6 (Homo sapiens) (Q16828 whole entry, looked up): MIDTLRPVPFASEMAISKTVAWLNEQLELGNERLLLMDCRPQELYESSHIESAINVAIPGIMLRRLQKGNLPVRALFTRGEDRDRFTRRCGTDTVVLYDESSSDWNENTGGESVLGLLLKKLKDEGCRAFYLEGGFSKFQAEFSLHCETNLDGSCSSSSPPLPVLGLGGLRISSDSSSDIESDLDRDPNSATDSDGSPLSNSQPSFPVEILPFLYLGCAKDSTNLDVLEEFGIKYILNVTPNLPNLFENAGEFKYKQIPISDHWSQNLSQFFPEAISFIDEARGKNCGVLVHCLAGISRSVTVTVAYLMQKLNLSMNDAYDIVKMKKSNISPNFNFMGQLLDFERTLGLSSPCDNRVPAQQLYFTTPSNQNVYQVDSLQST

SMILES	cell count [1]	inhibition [1]	inhibition [2]	nuclei count [2]	z-score [3, 10]	z-score [3, 11]	z-score [3, 12]	inhibition [4]	fluorescence slope [5]	NADPH fluorescence slope [6]	slope [7]	outcome [8]	inhibition [9]
CCN(CC)c1ccc(N=Cc2c(O)n(-c3ccccc3C)c(=O)[nH]c2=O)cc1	337	3.8% (inactive)	-48.3% (inactive)	172%	-0.126	0.959	0.0511	7.01% (inactive)	-0.394 (inactive)	-0.000163 (inactive)	0.00909 (inactive)	inactive	24.7% (inactive)
CN(C)CCc1nn[nH]n1	586	-12.8% (inactive)	-15.2% (inactive)	115%	-0.419	0.458	0.261	1.75% (inactive)	-0.47 (inactive)	-0.000339 (inactive)	0.00441 (inactive)	inactive	25.8% (inactive)
CC(=O)OC1N=C(c2ccccc2)c2ccccc2NC1=O (configuration not stated)	428	-3.5% (inactive)	14.8% (inactive)	88.8%	0.0297	-1.27	-0.528	6.04% (inactive)	-0.509 (inactive)	-5.2e-06 (inactive)	0.00675 (inactive)	inactive	12.3% (inactive)
CC(C)OC(=O)c1c(N)n(Cc2ccco2)c2nc3ccccc3nc12	337	-5.5% (inactive)	-136% (inactive)	108%	-1.01	1.4	-1.07	-4.7% (inactive)	-0.101 (inactive)	1e-05 (inactive)	0.00512 (inactive)	inactive	1.76% (inactive)
CC(C)Cc1[nH]c(=O)c(C#N)c2c1CCC2	490	8.7% (inactive)	-51.3% (inactive)	119%	0.582	0.998	-0.369	-1.75% (inactive)	-0.439 (inactive)	-4.3e-06 (inactive)	0.00495 (inactive)	inactive	20.8% (inactive)
CCN(CC)CCN=C(C)c1c(O)n(-c2ccccc2OC)c(=O)[nH]c1=O	564	0.8% (inactive)	-34% (inactive)	88.8%	-0.563	-1.02	1.36	-2.91% (inactive)	-0.555 (inactive)	-2.8e-05 (inactive)	0.0051 (inactive)	inactive	-0.4% (inactive)
CCCCn1c(O)c(C=NCCN2CCCCC2)c(=O)[nH]c1=O	430	0.6% (inactive)	17.7% (inactive)	87.8%	0.907	-2.11	-0.0585	-4.7% (inactive)	-0.489 (inactive)	9.8e-06 (inactive)	0.00621 (inactive)	inactive	3.56% (inactive)
CCOCCN1CCC(OC(C)=O)C(C)C1 (configuration not stated)	461	-0.9% (inactive)	-83.1% (inactive)	115%	-0.179	-1.35	-0.74	-6.86% (inactive)	-0.51 (inactive)	-0.000103 (inactive)	0.00675 (inactive)	inactive	-15.8% (inactive)
COC(=O)C(O)(c1c[nH]c2ccccc12)C(F)(F)F (configuration not stated)	466	-0.7% (inactive)	-19.2% (inactive)	112%	0.726	0.429	-1.12	-5.26% (inactive)	-0.373 (inactive)	1.2e-05 (inactive)	0.00556 (inactive)	inactive	-11.1% (inactive)
COc1cc2[nH]c(=O)n(-c3cccc(Cl)c3)c(=O)c2cc1OC	636	-0.6% (inactive)	-128% (inactive)	159%	0.96	-1.11	1.07	-1.12% (inactive)	-0.467 (inactive)	-0.000203 (inactive)	0.00492 (inactive)	inactive	-6.85% (inactive)
C=CCn1c(O)c(C=Nc2ccc(N(CC)CC)cc2)c(=O)[nH]c1=O	321	4.1% (inactive)	-65.7% (inactive)	88.8%	-1.25	0.816	-0.799	-1.75% (inactive)	-0.321 (inactive)	-6.9e-05 (inactive)	0.00606 (inactive)	inactive	25.3% (inactive)
COc1ccc(Cn2c(O)c(C=NCCN3CCOCC3)c(=O)[nH]c2=O)cc1	587	-0.9% (inactive)	36.9% (inactive)	166%	0.642	-0.606	-0.227	19.3% (inactive)	-0.342 (inactive)	-2.7e-06 (inactive)	0.00514 (inactive)	inactive	-7.73% (inactive)
CC(=C1C(=O)c2ccccc2C1=O)N1CCN(CCN=Cc2c(O)n(C)c(=O)n(C)c2=O)CC1	584	-2.8% (inactive)	-90.4% (inactive)	138%	-0.147	0.321	0.747	1.98% (inactive)	-0.482 (inactive)	-2e-05 (inactive)	0.00537 (inactive)	inactive	18.5% (inactive)
COc1cccc(-n2c(C)nc3ccccc3c2=O)c1	554	7.1% (inactive)	-57.2% (inactive)	161%	0.773	1.04	-1.15	7.73% (inactive)	-0.353 (inactive)	2e-05 (inactive)	0.00545 (inactive)	inactive	-5.87% (inactive)
OC(Cc1ccccc1)(c1ccccc1)C1CN2CCC1CC2 (configuration not stated)	556	-8.4% (inactive)	-124% (inactive)	130%	0.0962	1.34	0.286	1.98% (inactive)	-0.512 (inactive)	-2.1e-05 (inactive)	0.00546 (inactive)	inactive	0.812% (inactive)
COc1ccc(-n2c(SC)nc3ccccc3c2=O)cc1	594	-3.7% (inactive)	-93.7% (inactive)	134%	-0.0992	-1.67	-0.0859	4.25% (inactive)	-0.492 (inactive)	-0.000141 (inactive)	0.00471 (inactive)	inactive	12.5% (inactive)
CCN(CC)c1ccc(N=Cc2c(O)n(-c3cc(OC)ccc3OC)c(=O)[nH]c2=O)cc1	462	2.1% (inactive)	-25.3% (inactive)	172%	-0.53	0.14	0.193	16.8% (inactive)	-0.37 (inactive)	-5.8e-05 (inactive)	0.00328 (inactive)	inactive	34.9% (inactive)
CCOC(C(=O)OCC(O)CN(CC)CC)(c1ccccc1)c1ccccc1 (configuration not stated)	598	-12.4% (inactive)	-341% (inactive)	184%	-0.241	-0.53	1.71	-5.89% (inactive)	-0.446 (inactive)	-0.000326 (inactive)	0.00508 (inactive)	inactive	19.6% (inactive)
O=c1[nH]c(=O)n(C2CCCCC2)c(O)c1C=NCCCn1ccnc1	684	-20.4% (inactive)	-84.3% (inactive)	153%	1.04	-1.34	-0.814	6.04% (inactive)	-0.428 (inactive)	6.8e-06 (inactive)	0.00637 (inactive)	inactive	0.521% (inactive)
